Data from ChEMBL document CHEMBL5038617, “1,2,4-Triazole-3-thione compounds with a 4-ethyl alkyl/aryl sulfide substituent are broad-spectrum metallo-β-lactamase inhibitors with re-sensitization activity” (Eur J Med Chem, 2021).

What was measured:
Klebsiella pneumoniae [1] = test: Synergistic antibacterial activity against Klebsiella pneumonia 7023 clinical isolate strain producing Metallo-beta-lactamase VIM-1 assessed as meropenem MIC in presence of meropenem incubated for 24 hrs by broth microdilution method; format: functional
Method in brief: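 CLSI broth microdilution in Mueller-Hinton broth with 5 × 10^4 CFU/well. Meropenem two-fold serial dilutions tested with and without inhibitor fixed at 32 µg/mL, inhibitor added before antibiotic. DMSO ≤1%. […] Growth controls included. Triplicate.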

[2] = target: Hydroxyacylglutathione hydrolase, mitochondrial (Homo sapiens, UniProt Q16775); test: Inhibition of recombinant human Glyoxalase-2 assessed as reduction of substrate level using S-D-lactoylglutathione as substrate by spectrophotometric method
Method in brief: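 Recombinant human glyoxalase II (5–25 nM) in 100 mM MOPS pH 7.2 at 25 °C. Substrate S-D-lactoylglutathione loss followed at 240 nm (ε 3.1 mM−1cm−1). Inhibitor in DMSO added to the substrate mix, and the reaction started with enzyme. Duplicate.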

[3] = Cytotoxicity against human PBMC cells assessed as cell viability measured after 24 hrs by flowcytometry method; format: toxicity, cell-based; settings: pbmc
Method in brief: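 PBMC from four individual donors were isolated by density centrifugation, frozen, thawed and resuspended at 1.10e6/mL in RPMI with 10% FBS. Compound added from 20 mM DMSO stock by serial dilution in RPMI; final concentrations 500–7.8 µM, in duplicate. After 24 h, live cells counted by flow cytometry using FSC/SSC gating. IC50 calculated for each donor.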

Klebsiella pneumoniae [4] = test: Synergistic antibacterial activity against Klebsiella pneumonia VA 416/02 clinical isolate strain producing Metallo-beta-lactamase VIM-4 assessed as meropenem MIC in presence of meropenem incubated for 24 hrs by broth microdilution method; settings: VA 416/02, 24 h
[5] = Inhibition of bacterial Metallo-beta-lactamase IMP-1 (unknown origin) assessed as substrate hydrolysis using meropenem as substrate by UV-visible spectrometry analysis; design: species or system Bacteria
Method in brief: (§1)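 Purified MBL enzyme at 1–70 nM final, in 50 mM HEPES pH 7.5 at 30 °C with 0.5% DMSO. Reporter substrate 150 µM imipenem or meropenem; hydrolysis read at 300 nm. […] Ki measured when inhibition exceeded 75%, by competitive-model v0/vi vs [I] slope or Dixon plot. Some runs used 10 min enzyme–inhibitor preincubation. Triplicate.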

[6] = Inhibition of bacterial Metallo-beta-lactamase VIM-2 (unknown origin) assessed as substrate hydrolysis using meropenem as substrate by UV-visible spectrometry analysis; design: species or system Bacteria; method in brief: as §1
[7] = Inhibition of bacterial Metallo-beta-lactamase VIM-1 (unknown origin) assessed as substrate hydrolysis using meropenem as substrate by UV-visible spectrometry analysis; design: species or system Bacteria; method in brief: as §1
[8] = Inhibition of bacterial Metallo-beta-lactamase VIM-4 (unknown origin) assessed as substrate hydrolysis using meropenem as substrate by UV-visible spectrometry analysis; design: species or system Bacteria; method in brief: as §1
[9] = Inhibition of bacterial New Delhi metallo-beta-lactamase 1 (unknown origin) assessed as substrate hydrolysis using meropenem as substrate by UV-visible spectrometry analysis; design: species or system Bacteria; method in brief: as §1
HeLa = test: Cytotoxicity against human HeLa cells assessed as LDH release measured after 24 hrs by CytoTox96 nonradioactive assay; format: functional, cell-based
Method in brief: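 HeLa cells (20,000/well) incubated 24 h at 37 °C, 5% CO2 in DMEM with 10% FBS, 4.5 mg/mL glucose and 2 mM L-glutamine, with compound up to 250 µM. LDH release measured. Medium-only control and Triton X-100 maximum-release control included. % cytotoxicity = 100 × sample/maximum release. IC50 taken as 50% cytotoxicity.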

MIC (Klebsiella pneumoniae [1]): 2 µg/mL
IC50 [2]: 52 µM
MIC (Klebsiella pneumoniae [4]): 4 µg/mL
Ki [5]: 19.6 µM
Ki [6]: 0.24 µM
Ki [7]: 0.21 µM
Ki [8]: 0.31 µM
Ki [9]: 22.3 µM
Compound: S=c1[nH]nc(-c2ccccc2)n1CCSCc1ccccc1
IC50 [3]: Non-Toxic
IC50 (HeLa): 152 µM
